“And” between values parts separate entries of the source, which are not always exact repeats. Equal entries are not always repeated.
Columns and labels:
HepG2 [1] = assay: Inhibition of fatty acid synthesis in HepG2 cells was measured at 5 uM concentration.; type: functional, Homo sapiens; set-up: scale not given: the % may be the effect or the level left
Summary of the method: (§1)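 Compounds were applied to HepG2 cells as their γ-lactone prodrugs. De novo cholesterol synthesis, fatty acid synthesis and cellular ATP levels were each expressed as % of control. Significance was marked at p < 0.001.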

HepG2 [2] = assay: Inhibition of ATP levels in HepG2 cells was measured at 15 uM concentration.; type: functional, Homo sapiens; set-up: scale not given: the % may be the effect or the level left; summary of the method: as §1
HepG2 [3] = assay: Inhibition of cholesterol synthesis in HepG2 cells was measured at 30 uM concentration.; type: functional, Homo sapiens; set-up: scale not given: the % may be the effect or the level left; summary of the method: as §1
HepG2 [4] = assay: (§2) Inhibition of fatty acid synthesis in HepG2 cells was measured at 15 uM concentration.; type: functional, Homo sapiens; set-up: scale not given: the % may be the effect or the level left; summary of the method: as §1
HepG2 [5] = assay: Inhibition of ATP levels in HepG2 cells was measured at 30 uM concentration.; type: functional, Homo sapiens; set-up: scale not given: the % may be the effect or the level left; summary of the method: as §1
HepG2 [6] = assay: Inhibition of ATP levels in HepG2 cells was measured at 5 uM concentration.; type: functional, Homo sapiens; set-up: scale not given: the % may be the effect or the level left; summary of the method: as §1
HepG2 [7] = assay: Inhibition of cholesterol synthesis in HepG2 cells was measured at 15 uM concentration.; type: functional, Homo sapiens; set-up: scale not given: the % may be the effect or the level left; summary of the method: as §1
HepG2 [8] = assay: Inhibition of cholesterol synthesis in HepG2 cells was measured at 5 uM concentration.; type: functional, Homo sapiens; set-up: scale not given: the % may be the effect or the level left; summary of the method: as §1
HepG2 [9] = assay: as §2; type: functional, Homo sapiens; set-up: scale not given: the % may be the effect or the level left; summary of the method: as §1; remark: listed apart in the source
HepG2 [10] = assay: Inhibition of fatty acid synthesis in HepG2 cells was measured at 30 uM concentration.; type: functional, Homo sapiens; set-up: scale not given: the % may be the effect or the level left; summary of the method: as §1
HepG2 [11] = assay: Inhibition of ATP levels in HepG2 cells was measured at 10 uM concentration.; type: functional, Homo sapiens; set-up: scale not given: the % may be the effect or the level left; summary of the method: as §1
HepG2 [12] = assay: (§3) Inhibition of fatty acid synthesis in HepG2 cells was measured at 10 uM concentration.; type: functional, Homo sapiens; set-up: scale not given: the % may be the effect or the level left; summary of the method: as §1
HepG2 [13] = assay: Inhibition of ATP levels in HepG2 cells was measured at 3 uM concentration.; type: functional, Homo sapiens; set-up: scale not given: the % may be the effect or the level left; summary of the method: as §1
HepG2 [14] = assay: Inhibition of cholesterol synthesis in HepG2 cells was measured at 10 uM concentration.; type: functional, Homo sapiens; set-up: scale not given: the % may be the effect or the level left; summary of the method: as §1
HepG2 [15] = assay: Inhibition of cholesterol synthesis in HepG2 cells was measured at 3 uM concentration.; type: functional, Homo sapiens; set-up: scale not given: the % may be the effect or the level left; summary of the method: as §1
HepG2 [16] = assay: Inhibition of fatty acid synthesis in HepG2 cells was measured at 3 uM concentration.; type: functional, Homo sapiens; set-up: scale not given: the % may be the effect or the level left; summary of the method: as §1
HepG2 [17] = assay: as §3; type: functional, Homo sapiens; set-up: scale not given: the % may be the effect or the level left; summary of the method: as §1; remark: listed apart in the source
HepG2 [18] = assay: Inhibition of ATP levels in HepG2 cells was measured at 28.2 uM concentration.; type: functional, Homo sapiens; set-up: scale not given: the % may be the effect or the level left
Rattus norvegicus [19] = assay: % Reduction of plasma triglyceride in the rat was measured at dose 37.5 mg/kg/d; type: functional
Summary of the method: (§4)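 Male Sprague-Dawley rats were kept on a reverse 12 h light/12 h dark cycle with free access to RM1 powdered diet and water. Compound was given orally by gavage as two doses 24 h apart. Blood was drawn mid dark cycle, 4 h after the second dose, into EDTA. Plasma was separated at 1500g for 15 min. Triglyceride was measured enzymatically (GPO-PAP) and reported as % reduction from control.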

Rattus norvegicus [20] = assay: % Reduction of plasma triglyceride in the rat was measured at dose 75 mg/kg/d; type: functional; summary of the method: as §4
ATP-citrate synthase [21] = target: T1, ATP-citrate synthase (Rattus norvegicus, UniProt P16638); assay: Inhibitory activity was tested against rat ATP-Citrate Lyase (ACL) enzyme
T1 sequence (P16638 whole entry): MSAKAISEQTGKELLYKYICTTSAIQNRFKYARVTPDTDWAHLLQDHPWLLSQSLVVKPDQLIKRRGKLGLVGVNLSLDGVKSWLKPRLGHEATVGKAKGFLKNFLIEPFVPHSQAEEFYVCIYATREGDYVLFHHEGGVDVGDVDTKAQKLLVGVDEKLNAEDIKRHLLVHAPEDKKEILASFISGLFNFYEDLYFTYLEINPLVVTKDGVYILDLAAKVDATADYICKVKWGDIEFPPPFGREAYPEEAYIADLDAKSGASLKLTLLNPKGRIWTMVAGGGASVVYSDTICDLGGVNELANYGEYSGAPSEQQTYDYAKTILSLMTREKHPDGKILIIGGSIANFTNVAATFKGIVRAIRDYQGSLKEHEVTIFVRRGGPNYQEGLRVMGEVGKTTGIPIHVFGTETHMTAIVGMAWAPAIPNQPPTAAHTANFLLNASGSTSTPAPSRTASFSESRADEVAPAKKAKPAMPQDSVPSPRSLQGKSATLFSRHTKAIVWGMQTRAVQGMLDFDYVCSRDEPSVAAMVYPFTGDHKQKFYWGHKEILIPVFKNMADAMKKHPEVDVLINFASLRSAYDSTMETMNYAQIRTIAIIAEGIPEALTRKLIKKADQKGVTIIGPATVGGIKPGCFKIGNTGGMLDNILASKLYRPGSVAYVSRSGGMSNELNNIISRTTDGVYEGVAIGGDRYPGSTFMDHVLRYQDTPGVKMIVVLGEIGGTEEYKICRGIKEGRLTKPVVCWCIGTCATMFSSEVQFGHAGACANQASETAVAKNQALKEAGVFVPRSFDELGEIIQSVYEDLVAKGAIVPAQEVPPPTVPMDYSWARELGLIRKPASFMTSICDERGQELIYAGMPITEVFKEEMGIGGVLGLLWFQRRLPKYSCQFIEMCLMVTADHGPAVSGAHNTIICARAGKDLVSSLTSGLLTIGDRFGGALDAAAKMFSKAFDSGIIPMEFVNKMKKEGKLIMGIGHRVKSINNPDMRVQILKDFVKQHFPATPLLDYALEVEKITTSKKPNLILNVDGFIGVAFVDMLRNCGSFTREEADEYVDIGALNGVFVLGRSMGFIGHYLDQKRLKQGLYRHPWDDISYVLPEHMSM

ATP-citrate synthase [22] = target: T2, ATP-citrate synthase (Homo sapiens, UniProt P53396); assay: Inhibitory activity was tested against human recombinant ATP-Citrate Lyase (ACL) enzyme
T2 sequence (P53396 whole entry): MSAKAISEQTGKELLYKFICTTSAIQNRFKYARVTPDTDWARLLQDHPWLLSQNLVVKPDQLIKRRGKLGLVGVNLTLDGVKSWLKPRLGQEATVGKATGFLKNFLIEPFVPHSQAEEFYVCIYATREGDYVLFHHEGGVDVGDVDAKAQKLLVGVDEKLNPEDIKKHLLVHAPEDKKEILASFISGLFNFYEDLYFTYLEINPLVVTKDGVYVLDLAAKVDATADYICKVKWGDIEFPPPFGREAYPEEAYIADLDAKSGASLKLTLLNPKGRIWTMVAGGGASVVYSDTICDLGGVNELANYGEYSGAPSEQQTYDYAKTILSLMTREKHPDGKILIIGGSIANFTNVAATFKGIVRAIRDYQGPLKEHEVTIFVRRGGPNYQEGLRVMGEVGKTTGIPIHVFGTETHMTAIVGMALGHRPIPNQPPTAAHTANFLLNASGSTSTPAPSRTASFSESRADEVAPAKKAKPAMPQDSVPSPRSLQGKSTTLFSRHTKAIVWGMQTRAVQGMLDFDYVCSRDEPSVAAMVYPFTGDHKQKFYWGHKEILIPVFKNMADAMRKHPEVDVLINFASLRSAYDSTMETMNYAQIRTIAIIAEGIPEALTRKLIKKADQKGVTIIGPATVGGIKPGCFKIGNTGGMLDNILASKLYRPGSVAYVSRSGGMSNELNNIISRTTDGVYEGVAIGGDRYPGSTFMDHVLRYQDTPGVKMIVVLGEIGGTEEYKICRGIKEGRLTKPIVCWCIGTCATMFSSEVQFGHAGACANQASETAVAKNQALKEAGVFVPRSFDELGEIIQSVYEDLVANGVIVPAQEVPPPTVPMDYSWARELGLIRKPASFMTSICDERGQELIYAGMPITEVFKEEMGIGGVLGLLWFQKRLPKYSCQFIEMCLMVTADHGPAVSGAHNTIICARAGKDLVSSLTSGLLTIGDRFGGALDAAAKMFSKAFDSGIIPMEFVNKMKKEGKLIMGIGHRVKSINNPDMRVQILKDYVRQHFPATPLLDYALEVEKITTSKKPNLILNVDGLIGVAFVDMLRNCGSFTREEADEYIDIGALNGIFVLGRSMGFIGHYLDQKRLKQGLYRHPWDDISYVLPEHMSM
Summary of the method: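 Recombinant human ACL enzyme. Compounds purified as γ-lactones were hydrolysed back to the open hydroxy diacid with excess aqueous NaOH before being added to the assay buffer mix. Potency is reported as the reversible Ki for enzyme inhibition.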

HepG2 [23] = assay: Inhibition of ATP levels in HepG2 cells was measured at 100 uM concentration.; type: functional, Homo sapiens; set-up: scale not given: the % may be the effect or the level left; summary of the method: as §1
HepG2 [24] = assay: Inhibition of cholesterol synthesis in HepG2 cells was measured at 100 uM concentration.; type: functional, Homo sapiens; set-up: scale not given: the % may be the effect or the level left; summary of the method: as §1

SMILES: O=C(O)C[C@@]1(O)C[C@@H](CCCCCCc2ccc(Cl)cc2Cl)OC1=O (stereo in doubt; (-)-77)
- Control (HepG2 [1]): 123%
- Control (HepG2 [2]): 99% and 98%
- Control (HepG2 [3]): 9%
- Control (HepG2 [4]): 82%
- Control (HepG2 [5]): 98%
- Control (HepG2 [6]): 101%
- Control (HepG2 [7]): 37% and 33%
- Control (HepG2 [8]): 105%
- Control (HepG2 [9]): 90%
- Control (HepG2 [10]): 39%

SMILES: O=C(O)C[C@@]1(O)C[C@@H](CCCCCCc2ccc(Cl)cc2-c2ccccc2)OC1=O
- Control (HepG2 [11]): 96% and 100%
- Control (HepG2 [12]): 88%
- Control (HepG2 [13]): 98%
- Control (HepG2 [5]): 95%
- Control (HepG2 [14]): 65% and 60%
- Control (HepG2 [15]): 101%
- Control (HepG2 [16]): 108%
- Control (HepG2 [17]): 75%

SMILES: Cc1cn(-c2cc(Cl)ccc2CCCCCC[C@@H]2C[C@](O)(CC(=O)O)C(=O)O2)cc1C
- Control (HepG2 [11]): 96% and 101%
- Control (HepG2 [18]): 96%
- Control (HepG2 [13]): 98%
- Control (HepG2 [14]): 82%
- Control (HepG2 [15]): 104%
- Control (HepG2 [16]): 102%
- Reduction (Rattus norvegicus [19]): 10%
- Reduction (Rattus norvegicus [20]): 20%
- Control (HepG2 [17]): 75% and 89%

SMILES: O=C(O)C[C@@](O)(C[C@H](O)CCCCCCc1ccc(Cl)cc1Cl)C(=O)O (stereo in doubt; 45)
- Ki (ATP-citrate synthase [21]): 1 µM
- Ki (ATP-citrate synthase [22]): 1 µM
- Control (HepG2 [23]): 104%
- Control (HepG2 [24]): 84%
